Experimental findings from the RNAGym collection of RNA variant scans (doi:10.1126/science.aae0568) are described below.

First the molecules themselves.
B1: tRNA (parent)
chain: GUUCCGUUGGCGUAAUGGUAACGCGUCUCCCUCCUAAGGAGAAGACUGCGGGUUCGAGUCCCGUACGGAACG

This sample holds only a part of the variants without activity.

The variants in this series derive from B1. Briefly: yeast fitness relative to wild type (ratio to wild type); higher = fitter; tRNA-Arg(CCU), competitive growth, 37 C, YPD. Put shortly:
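Variants of the tRNA-Arg(CCU) gene, chemically synthesised with a 3% per-site mutation rate at 69 sites, were placed at the native genomic locus in Saccharomyces cerevisiae. The pooled strains were competed in YPD at 37°C for 24 hours in six parallel replicates. Gene amplicons from the start population and from each end population were read by 100-nucleotide paired-end sequencing. Darwinian fitness relative to wild type came from changes in genotype frequencies; genotypes needed ≥ 100 starting reads, and estimates < 0.5 were set to 0.5.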
As for GUUCCGUUGGCGUAAUGGUAACGCGUCUCCCUCCUAAGGAGAAGACUGCGGGUUGGAGUCCCGUACGUAACG [C55G G68U], the yeast fitness amounted to 0.522.
In the case of GUUCCGUUGGCGUAAUGGUGACGCGUCUCCCUCCCAAGGAGAAGACUGCGGGUUCGAGUCCCGUACGGAUCG [A20G U35C A70U], the yeast fitness came out at 0.629.
In the case of GUUCCGUUGGCGUAAUGGUAACGUGUCUCCGACCUAAGGAGACGACUGCGGGUUCGAGUCCCGUACGGAACG [C24U C31G U32A A43C], the yeast fitness is at most 0.5.
For the variant GAUCCGUUGGCAUAAUGGUACCGCGUCUCCCUCCUAAGGAGAAGACUGCGGGUUCGAGUCCCGUACGGAACG [U2A G12A A21C], the yeast fitness was 0.515.
For the variant GUUCCGGUGGCGUAAUGGUAACGCGUCUCCCUGCUAAGGAGAAGACUGCGGGUUCGAGUCCCGUACGGAACG [U7G C33G], the yeast fitness was determined as 0.654.
For GUUCAGUUGGCGUGAUGGUAACGCGUCUCCCUCCUAAGGAGAAGACUGCGGGUUCGAGUCCCGUACGGAACG [C5A A14G], the yeast fitness amounted to 0.912.
Consider GUUCCGUUGGCGUAAUGGUAACGAGUCUCCCUACUAAGGAGAAGACUGUGGGUGCGAGUCCCGUACGGACCG [C24A C33A C49U U54G A70C], for which the yeast fitness was at most 0.5.
For GUUCCGUUGGCGUAAUGGUAACGCGUCUCCCUCCUAAGGAGAUGACUGAGGGUUCGAGUCCCGUACGGAACG [A43U C49A], the yeast fitness was found to be 0.756.
For the variant GUCCCGUUGGCGUGAUGGUAAAGCGUGUCCCUCCUAAGCAGAAGACUGCGGGUUCGAGUCCGGUACGGAACG [U3C A14G C22A C27G G39C C62G], the yeast fitness is at most 0.5.
GUUCCGUUGGCGUAAUGGUAACGCGUAUCCCUCCUAAGGAGAAGACUGCGGGUUCGAGUCCCGUACGGACCG [C27A A70C]: the yeast fitness was 0.787.
With GUUCCGUUGGGGUAAUGGUAACGCGUCUACCUCCUAAGGAGAAGACUGCGGGUUCGAGUCUCGUACGGAACG [C11G C29A C61U], the yeast fitness is 0.504.
On to GGUCCGUUGGCGUAUUGGUAACGGGUCUCCCUCCUAAGGAGAAGACUGCGGGAUCGAGUCCCGAACGGAACG [U2G A15U C24G U53A U64A], for which the yeast fitness was at most 0.5.
As for GUUCCGUUGGCGUAAUGGUAACGCGUCUCCCUCCUAAGGAGAAGACUGCGGGUUCGAGUCCCGAACGUAACG [U64A G68U], the yeast fitness amounted to 0.728.
Turning to GUUCCGUUGGCGUUAUGCUAACGCGUCUCCCUCCUAAGCAGAAGACUGGGGGUUCGAGUCUCGUACGGAACG [A14U G18C G39C C49G C61U], the yeast fitness is at most 0.5.
GUUCCGUUGCCGCAAUGGUAACGGGUCUCCCUCCUAAGGAGAAGACUGCGGGUUUGAGUCCCGUACGGAACG [G10C U13C C24G C55U]: the yeast fitness was determined as 0.64.
GUUCCGUUGGCGUGAUGGUAACGCGACUCCCUCCUAAGGAGAAGACUGCGGGUUCGAGUCCCGUACGGAACG [A14G U26A]: the yeast fitness worked out at 0.989.
As to GUUCCGUUCGCGUAAUGGUAACGCGUCUACCGCCUAAGGAGAAGACUGCGGGUUCGAGUCCCGUAUGGAACG [G9C C29A U32G C66U], the yeast fitness is at most 0.5.
Take GUUCAGUUGGCGUAACGGUAAUGCGUCUCCCUCCUAAGGAGAAGACUGCGGGUUCGAGUCCCAUACGGAACG [C5A U16C C22U G63A]: the yeast fitness stood at 0.553.
The figure for GUUCCGUUGGCGUAAGGGUAACGCGUCUCCCUCCUAAGGAGGAGACUACGGGUUCGAGUCCCGUACGGAACG [U16G A42G G48A] is at most 0.5.
Take GUUCCGUUGGCGUAAUGGUUACGCGUCUCCCUCCUAAGGAGUAGACUGCGGGUUCGAGUCUCGUAUGGAACG [A20U A42U C61U C66U]: the yeast fitness was at most 0.5.
As to GUUCCGUUGGCGUAAUGGUAACGCGUGGCCCUCCUAAGGAGAAGACUGCGGGUUCGAGUCCCGUAGCGAACG [C27G U28G C66G G67C], the yeast fitness was at most 0.5.
For the variant GUUCCGUUGGCGUAAUGGUAACGCGUCUCCCUCCUAAGGAGACGACUGCGGGUUAGCGUCCCGUACGGAACG [A43C C55A A57C], the yeast fitness is at most 0.5.
As for GUUUCGUUGGCGUAAUGGUAACACGUCUCCCUCCUAAGGAGAAGACUGCGGGUUCCGGUCCCGUACGAAACG [C4U G23A G56C A57G G68A], the yeast fitness is at most 0.5.
As to GUUCCGUUGGUGUAAUGGUAACGCGUCUCCCUCCUCAGGAGAAGACUGCGGGUUCGAGUCCCGUACGGAACG [C11U A36C], the yeast fitness amounted to 0.641.
GUUCCGUUGGUGUAAUGGUAAUGCGUCUCCCUCCUAAGGAGAAGACUGCGGGUUCGAGUCCCGUAUGGAACG [C11U C22U C66U]: the yeast fitness was determined as 0.517.
As for GUUCCAUUGGCGUAAUGGUAACGUGUCUCCCUCCUAAGGAGAAGACUGCGGGUUCGAAUCCCGUACGGAACG [G6A C24U G58A], the yeast fitness worked out at 0.67.
GUUCAGUCGGCGCAAUGAUAACGCGUCUCCGUCCUAAGGAGAAGAUUGCGGGUUCGAGUCCCGUACGGAACG [C5A U8C U13C G18A C31G C46U]: the yeast fitness is at most 0.5.
For the variant GUUCCGUUGGCGUAAAGGUAACGCGUCUCCCUCCUAAGAAGAAGAUUGCGGGUUCGUGUCCCGUAUGGAACG [U16A G39A C46U A57U C66U], the yeast fitness is at most 0.5.
As for GUUCCGUUGGCGUAAUGGUGACGCGUCUCCCUCCUAAGGAGAAGACCGCGGGUUCGAUUCCCGUUCGGAACG [A20G U47C G58U A65U], the figure is at most 0.5.
As for GUUCGGUUGGCGUAAUGGUAACGCGUCUCCUCCCUAAGGAGAAGACUGCGGGUUCGAGUCCCGUACGGAACG [C5G C31U U32C], the yeast fitness stood at 0.659.
With GUUCCCUUGGCGUAAUGGUAACGCGUCACCCUGCUAAGGAGAAGACUGCGGGUUCGAGUCCCGUACGGAACG [G6C U28A C33G], the yeast fitness is at most 0.5.
GGUCCGUUGGCGUAAUGGUAACGCGUCUCCCUCCUAAGGAGAAGACUGCGGGUUCGAGUCCCGUACGGAGCG [U2G A70G]: the yeast fitness came out at 1.07.
Regarding GUUCCGUUGGCGUAAUGGUAACGUGUCUCCCUCCUAAGGAGAAGCCUGUGGGUUCGAGUCCCGUACGGAACG [C24U A45C C49U], the yeast fitness was 0.791.
The figure for GGUCCGUUGGGGUAAUGGUAACGCGUCUCCCUCCUAAGGAGAAGAGUGCGCGAUCGAGUCCCGUACGGAACG [U2G C11G C46G G51C U53A] is at most 0.5; for GUUCCGUUGGCGUAAUGGUAACGAGUCUCCCUAAUAAGGAGAAGACUGCGGGUUCGAGUCCAGUACGGAACG [C24A C33A C34A C62A] it is at most 0.5.
Take GUUCCGUUGGCGUGAUGCUAACGCGUCUCUCUCUUAAGGAGAAGACUGCGGGUUCGAGUCGCGUACGGAACG [A14G G18C C30U C34U C61G]: the yeast fitness is at most 0.5.
Turning to GUUCCGUUGGCGUAAUGGUCACGCGUCUCCCUCUUAAGGAGAAGACUGCGGGUUCGAGUACCGUAUGGAUCG [A20C C34U C60A C66U A70U], the yeast fitness was at most 0.5.
Turning to GUUCAGUUGGCGUGAUGGUAAGGCGUCUCCCUCCUAAGGAGAAGACUGCGGGUUCGAGUUUCGUACGGAACG [C5A A14G C22G C60U C61U], the yeast fitness was at most 0.5.
